Measurements: ChEMBL document CHEMBL3817745, “Structure-Activity Relationship for the 4(3H)-Quinazolinone Antibacterials” (J Med Chem, 2016)
In brackets after ≈: the same amount, converted by molar mass.

Tests used:
Enterococcus faecium = experiment: Antibacterial activity against Enterococcus faecium NCTC 7171 incubated for 16 to 20 hrs by microdilution method; format: functional
Method in brief: (§1)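 CLSI broth microdilution. 2-fold serial dilutions were made in cation-adjusted Mueller–Hinton broth, with 5% lysed horse blood added for Streptococcus strains, in triplicate. Inoculum 5×10^5 CFU/mL. Plates incubated 36 °C for 16–20 h. MIC taken as the lowest concentration visibly inhibiting growth.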

Klebsiella aerogenes = experiment: Antibacterial activity against Enterobacter aerogenes ATCC 35029 incubated for 16 to 20 hrs by microdilution method; format: functional; method in brief: as §1
Pseudomonas aeruginosa = experiment: Antibacterial activity against Pseudomonas aeruginosa […] incubated for 16 to 20 hrs by microdilution method; format: functional; method in brief: as §1
Staphylococcus aureus [1] = experiment: Antibacterial activity against methicillin-susceptible Staphylococcus aureus ATCC 29213 incubated for 16 to 20 hrs by microdilution method; format: functional
Acinetobacter baumannii = experiment: Antibacterial activity against Acinetobacter baumannii ATCC 17961 incubated for 16 to 20 hrs by microdilution method; format: functional; method in brief: as §1
Klebsiella pneumoniae = experiment: Antibacterial activity against Klebsiella pneumoniae ATCC 700603 incubated for 16 to 20 hrs by microdilution method; format: functional; method in brief: as §1
Escherichia coli = experiment: Antibacterial activity against Escherichia coli ATCC 25922 incubated for 16 to 20 hrs by microdilution method; format: functional; method in brief: as §1
Mus musculus = experiment: AUC (0 to last) in ICR mouse peritonitis model infected with methicillin resistant Staphylococcus aureus ATCC 27660 at 10 mg/kg, iv administered as single dose measured up to 8 hrs by UPLC analysis; format: ADME, organism-based; parameters: dose 10 mg/kg, time 0 - last, route intravenous; conditions: in vivo, 8 h
Method in brief: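 Fast PK: female ICR mice (n = 2 per time point) given single tail-vein iv injection at 5, 10 or 20 mg/kg in 25% DMSO/65% propylene glycol/10% water (2.5, 5 or 10 mg/mL); terminal cardiac blood at 5 min, 40 min, 2, 4, 8 h; plasma analysed by UPLC with internal standard calibration.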

HepG2 = experiment: Cytotoxicity against human HepG2 cells incubated for 16 hrs by XTT assay; format: cell-based; conditions: HepG2, 16 h
Method in brief: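 HepG2 cells were tested with an XTT viability read-out, in triplicate. IC50 was obtained by nonlinear regression.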

[2] = Hemolytic activity against human RBC at 64 ug/ml relative to control; format: ADME, cell-based, Erythrocyte; conditions: erythrocyte
Method in brief: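 Hemolysis was measured at a fixed 64 μg/mL on a 10% red-cell suspension from heparinized human blood. Triton-X served as the positive control, and results are given as percent hemolysis.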

Streptococcus oralis = experiment: Antibacterial activity against Streptococcus oralis ATCC 9811 incubated for 16 to 20 hrs by microdilution method; format: functional; method in brief: as §1
Streptococcus pyogenes = experiment: Antibacterial activity against Streptococcus pyogenes ATCC 49399 incubated for 16 to 20 hrs by microdilution method; format: functional; method in brief: as §1
[3] = system: Staphylococcus epidermidis; experiment: Antibacterial activity against Staphylococcus epidermidis ATCC 35547 incubated for 16 to 20 hrs by microdilution method; format: functional; method in brief: as §1
Staphylococcus aureus [4] = experiment: Antibacterial activity against vancomycin/methicillin-resistant Staphylococcus aureus VRS1 clinical isolate incubated for 16 to 20 hrs by microdilution method; format: functional
Bacillus cereus = experiment: Antibacterial activity against Bacillus cereus ATCC 13061 incubated for 16 to 20 hrs by microdilution method; format: functional; method in brief: as §1
Staphylococcus aureus [5] = experiment: Antibacterial activity against vancomycin/methicillin-resistant Staphylococcus aureus VRS2 clinical isolate incubated for 16 to 20 hrs by microdilution method; format: functional

Structure (SMILES) | MIC (Enterococcus faecium) [µg/mL] | MIC (Klebsiella aerogenes) [µg/mL] | MIC (Pseudomonas aeruginosa) [µg/mL] | MIC (Staphylococcus aureus [1]) [µg/mL] | MIC (Acinetobacter baumannii) [µg/mL] | MIC (Klebsiella pneumoniae) [µg/mL] | MIC (Escherichia coli) [µg/mL] | AUClast (Mus musculus) [µg·min/mL] | IC50 (HepG2) [µg/mL] | Activity [2] [%] | MIC (Streptococcus oralis) [µg/mL] | MIC (Streptococcus pyogenes) [µg/mL] | MIC [3] [µg/mL] | MIC (Staphylococcus aureus [4]) [µg/mL] | MIC (Bacillus cereus) [µg/mL] | MIC (Staphylococcus aureus [5]) [µg/mL]
O=c1c2ccccc2nc(Cc2ccccc2)n1-c1cccc(O)c1 | ≥ 8 | ≥ 16 | ≥ 16 | 32 (≈ 97.5 µM) | ≥ 16 | ≥ 16 | ≥ 16 |  |  |  |  |  |  |  |  | 
CC(=O)NCc1cccc(-n2c(/C=C/c3ccc(C#N)cc3)nc3ccccc3c2=O)c1 | ≥ 8 | ≥ 16 | ≥ 16 | 0.015 (≈ 0.0357 µM) | ≥ 16 | ≥ 16 | ≥ 16 | 142 | 99 (≈ 235 µM) | < 1 |  |  |  |  |  | 
O=c1c2ccccc2nc(/C=C/c2ccccc2[N+](=O)[O-])n1-c1cccc(O)c1 | ≥ 8 | ≥ 16 | ≥ 16 | 128 (≈ 332 µM) | ≥ 16 | ≥ 16 | ≥ 16 |  |  |  |  |  |  |  |  | 
CCc1ccc(/C=C/c2nc3ccccc3c(=O)n2-c2cccc(O)c2)cc1 | ≥ 8 | ≥ 16 | ≥ 16 | 0.5 (≈ 1.36 µM) | ≥ 16 | ≥ 16 | ≥ 16 |  |  |  |  |  |  |  |  | 
N#Cc1ccc(/C=C/c2nc3cc(C(=O)O)ccc3c(=O)n2-c2cccc(C(=O)O)c2)cc1 | ≥ 8 | ≥ 16 | ≥ 16 | 128 (≈ 293 µM) | ≥ 16 | ≥ 16 | ≥ 16 |  |  |  |  |  |  |  |  | 
O=c1c2ccccc2nc(/C=C/c2ccccc2)n1-c1cccc(O)c1 | ≥ 8 | ≥ 16 | ≥ 16 | 0.5 (≈ 1.47 µM) | ≥ 16 | ≥ 16 | ≥ 16 |  |  |  |  |  |  |  |  | 
CS(=O)(=O)Nc1cccc(-n2c(/C=C/c3ccc(F)cc3)nc3ccccc3c2=O)c1 | ≥ 8 | ≥ 16 | ≥ 16 | 0.125 (≈ 0.287 µM) | ≥ 16 | ≥ 16 | ≥ 16 | 819 | 66 (≈ 152 µM) | < 1 |  |  |  |  |  | 
Cc1ccc(-c2nc3ccccc3c(=O)n2-c2cccc(O)c2)cc1 | ≥ 8 | ≥ 16 | ≥ 16 | 128 (≈ 390 µM) | ≥ 16 | ≥ 16 | ≥ 16 |  |  |  |  |  |  |  |  | 
C#Cc1ccc(/C=C/c2nc3ccccc3c(=O)n2-c2cccc(O)c2)cc1 | ≥ 8 | ≥ 16 | ≥ 16 | 0.003 (≈ 0.00823 µM) | ≥ 16 | ≥ 16 | ≥ 16 |  |  |  |  |  |  |  |  | 
N#Cc1ccc(/C=C/c2nc3cc([N+](=O)[O-])ccc3c(=O)n2-c2cccc(C(=O)O)c2)cc1 | ≥ 8 | ≥ 16 | ≥ 16 | 64 (≈ 146 µM) | ≥ 16 | ≥ 16 | ≥ 16 |  |  |  |  |  |  |  |  | 
Nc1ccc(/C=C/c2nc3ccccc3c(=O)n2-c2cccc(O)c2)cc1 | ≥ 8 | ≥ 16 | ≥ 16 | 16 (≈ 45 µM) | ≥ 16 | ≥ 16 | ≥ 16 |  |  |  |  |  |  |  |  | 
COc1ccc(/C=C/c2nc3ccccc3c(=O)n2-c2cccc(O)c2)cc1 | ≥ 8 | ≥ 16 | ≥ 16 | 4 (≈ 10.8 µM) | ≥ 16 | ≥ 16 | ≥ 16 |  |  |  |  |  |  |  |  | 
O=c1c2ccccc2nc(/C=C/c2ccco2)n1-c1cccc(O)c1 | ≥ 8 | ≥ 16 | ≥ 16 | 128 (≈ 387 µM) | ≥ 16 | ≥ 16 | ≥ 16 |  |  |  |  |  |  |  |  | 
O=c1c2ccccc2nc(/C=C/c2ccc(Cl)cc2)n1-c1cccc(O)c1 | ≥ 8 | ≥ 16 | ≥ 16 | 0.125 (≈ 0.333 µM) | ≥ 16 | ≥ 16 | ≥ 16 |  |  |  |  |  |  |  |  | 
CN[C@@H](CC(C)C)C(=O)N[C@H]1C(=O)N[C@@H](CC(N)=O)C(=O)N[C@H]2C(=O)N[C@H]3C(=O)N[C@H](C(=O)N[C@@H](C(=O)O)c4cc(O)cc(O)c4-c4cc3ccc4O)[C@H](O)c3ccc(c(Cl)c3)Oc3cc2cc(c3O[C@H]2O[C@@H](CO)[C@H](O)[C@@H](O)[C@@H]2O[C@@H]2C[C@@](C)(N)[C@@H](O)[C@@H](C)O2)Oc2ccc(cc2Cl)[C@H]1O |  |  |  |  |  |  |  |  |  |  | 0.5 (≈ 0.345 µM) | 0.5 (≈ 0.345 µM) | 16 (≈ 11 µM) | 512 (≈ 353 µM) | 1 (≈ 0.69 µM) | 64 (≈ 44.2 µM)
O=c1c2ccccc2nc(/C=C/c2ccc(O)cc2)n1-c1cccc(O)c1 | ≥ 8 | ≥ 16 | ≥ 16 | > 128 | ≥ 16 | ≥ 16 | ≥ 16 |  |  |  |  |  |  |  |  | 
O=C(O)c1ccc(/C=C/c2nc3ccccc3c(=O)n2-c2cccc(O)c2)cc1 | ≥ 8 | ≥ 16 | ≥ 16 | > 128 | ≥ 16 | ≥ 16 | ≥ 16 |  |  |  |  |  |  |  |  | 
O=c1c2ccccc2nc(/C=C/c2ccc(C(F)(F)F)cc2)n1-c1cccc(O)c1 | ≥ 8 | ≥ 16 | ≥ 16 | 128 (≈ 313 µM) | ≥ 16 | ≥ 16 | ≥ 16 |  |  |  |  |  |  |  |  | 
N#Cc1ccc(/C=C/c2nc3ccccc3c(=O)n2-c2cccc(C(=O)NCCO)c2)cc1 | ≥ 8 | ≥ 16 | ≥ 16 | 1 (≈ 2.29 µM) | ≥ 16 | ≥ 16 | ≥ 16 | 425 | 70.2 (≈ 161 µM) | < 1 |  |  |  |  |  | 
O=c1c2ccccc2nc(/C=C/c2ccc3c(c2)OCO3)n1-c1cccc(O)c1 | ≥ 8 | ≥ 16 | ≥ 16 | 2 (≈ 5.2 µM) | ≥ 16 | ≥ 16 | ≥ 16 |  |  |  |  |  |  |  |  | 
O=c1c2ccccc2nc(/C=C/c2ccncc2)n1-c1cccc(O)c1 | ≥ 8 | ≥ 16 | ≥ 16 | 2 (≈ 5.86 µM) | ≥ 16 | ≥ 16 | ≥ 16 |  |  |  |  |  |  |  |  | 
NC(=O)c1cccc(-n2c(/C=C/c3ccc(Cl)cc3)nc3ccncc3c2=O)c1 | ≥ 8 | ≥ 16 | ≥ 16 |  | ≥ 16 | ≥ 16 | ≥ 16 |  |  |  |  |  |  |  |  | 
O=c1c2ccccc2nc(CCc2ccccc2)n1-c1cccc(O)c1 | ≥ 8 | ≥ 16 | ≥ 16 | 0.06 (≈ 0.175 µM) | ≥ 16 | ≥ 16 | ≥ 16 |  |  |  |  |  |  |  |  | 
CC(=O)Nc1cccc(-n2c(/C=C/c3ccc(F)cc3)nc3ccccc3c2=O)c1 | ≥ 8 | ≥ 16 | ≥ 16 | 1 (≈ 2.5 µM) | ≥ 16 | ≥ 16 | ≥ 16 | 284 | 46.6 (≈ 117 µM) | 3.6 |  |  |  |  |  | 
O=c1c2ccccc2nc(/C=C/C2CCCCC2)n1-c1cccc(O)c1 | ≥ 8 | ≥ 16 | ≥ 16 |  | ≥ 16 | ≥ 16 | ≥ 16 |  |  |  |  |  |  |  |  | 
N#Cc1ccc(/C=C/c2nc3ccccc3c(=O)n2-c2cccc(C(=O)NCc3cccnc3)c2)cc1 | ≥ 8 | ≥ 16 | ≥ 16 |  | ≥ 16 | ≥ 16 | ≥ 16 |  |  |  |  |  |  |  |  | 
O=c1c2ccccc2nc(/C=C/c2ccccc2F)n1-c1cccc(O)c1 | ≥ 8 | ≥ 16 | ≥ 16 | 1 (≈ 2.79 µM) | ≥ 16 | ≥ 16 | ≥ 16 |  |  |  |  |  |  |  |  | 
